Experimental data: ChEMBL document CHEMBL3792381, “Amine-free melanin-concentrating hormone receptor 1 antagonists: Novel 1-(1H-benzimidazol-6-yl)pyridin-2(1H)-one derivatives and design to avoid CYP3A4 time-dependent inhibition” (Bioorg Med Chem, 2016)
In brackets after ≈: the same amount, converted by molar mass. Activity calls are given as the source filed them. The calls are words filed in the database; no cut-off is given here.

Columns and labels:
[1] = molecular target: T1, Melanin-concentrating hormone receptor 1 (Homo sapiens, UniProt Q99705); assay: Displacement of [125I]-MCH(4 to 19) from human MCHR1 expressed in CHO cell membranes after 1 hr by liquid scintillation counting
T1 sequence (Q99705 whole entry): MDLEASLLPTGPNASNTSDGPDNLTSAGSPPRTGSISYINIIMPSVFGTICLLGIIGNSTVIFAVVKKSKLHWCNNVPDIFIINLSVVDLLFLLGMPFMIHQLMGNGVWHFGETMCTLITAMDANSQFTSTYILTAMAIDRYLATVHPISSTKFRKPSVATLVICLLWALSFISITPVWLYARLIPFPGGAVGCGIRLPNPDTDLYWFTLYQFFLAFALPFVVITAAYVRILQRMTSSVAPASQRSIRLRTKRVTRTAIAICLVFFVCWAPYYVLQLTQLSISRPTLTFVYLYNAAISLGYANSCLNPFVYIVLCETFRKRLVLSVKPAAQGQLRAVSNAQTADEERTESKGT
Method in brief: (§1)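 Membranes from CHO cells stably expressing human or rat MCHR1, prepared by homogenization and 100,000×g centrifugation, in 20 mM Tris-HCl pH 7.5 with 5 mM EDTA and protease inhibitors. Incubated with test compound and [125I]-MCH(4–19) for 1 h at room temperature. Filtered on PEI-treated GF/C filters and counted by scintillation. Nonspecific binding defined with cold MCH(1–19). IC50 from duplicate experiment.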

[2] = molecular target: Melanin-concentrating hormone receptor 1 (Rattus norvegicus, UniProt P97639); assay: Displacement of [125I]-MCH(4-19) from rat MCHR1 expressed in CHO cell membranes after 1 hr by liquid scintillation counting; method in brief: as §1
Chain of Melanin-concentrating hormone receptor 1 (Rattus norvegicus, UniProt P97639) (P97639 whole entry): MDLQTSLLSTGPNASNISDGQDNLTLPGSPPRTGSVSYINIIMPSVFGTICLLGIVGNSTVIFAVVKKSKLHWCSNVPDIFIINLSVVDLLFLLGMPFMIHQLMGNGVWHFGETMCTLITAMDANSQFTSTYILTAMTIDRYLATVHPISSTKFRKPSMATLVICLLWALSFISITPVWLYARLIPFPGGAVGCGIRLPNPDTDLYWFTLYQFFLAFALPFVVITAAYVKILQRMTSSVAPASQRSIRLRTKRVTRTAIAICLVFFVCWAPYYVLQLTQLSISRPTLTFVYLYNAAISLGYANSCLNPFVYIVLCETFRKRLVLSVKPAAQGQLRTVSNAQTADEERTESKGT

CYP3A4 = CYP3A4 (Homo sapiens, UniProt P08684); assay: Time dependent inhibition of CYP3A4 in human liver microsomes assessed as conversion of testosterone to 6beta-hydroxytestosterone by measuring remaining activity at 30 uM by UPLC analysis in presence of NADPH generating system; type: ADME; conditions: read-out: Activity
Chain of CYP3A4 (P08684 whole entry): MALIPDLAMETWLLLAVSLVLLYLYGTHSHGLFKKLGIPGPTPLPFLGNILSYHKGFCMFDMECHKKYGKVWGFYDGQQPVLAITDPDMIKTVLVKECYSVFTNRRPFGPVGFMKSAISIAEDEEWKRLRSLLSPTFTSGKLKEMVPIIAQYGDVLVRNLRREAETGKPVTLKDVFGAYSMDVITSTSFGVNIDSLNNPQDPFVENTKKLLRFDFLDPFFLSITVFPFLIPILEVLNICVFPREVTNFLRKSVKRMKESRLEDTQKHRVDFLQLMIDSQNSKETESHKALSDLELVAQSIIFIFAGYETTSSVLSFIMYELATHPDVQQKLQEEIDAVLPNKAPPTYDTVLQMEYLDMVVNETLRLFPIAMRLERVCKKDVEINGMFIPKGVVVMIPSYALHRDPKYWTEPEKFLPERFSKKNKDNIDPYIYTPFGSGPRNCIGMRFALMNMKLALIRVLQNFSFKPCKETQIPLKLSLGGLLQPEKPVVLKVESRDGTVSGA
Method in brief: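 Single-point assay: test compound at 30 µM preincubated with human liver microsomes at 37 °C in phosphate buffer pH 7.4 with an NADPH-generating system. Residual CYP3A4 activity then measured as testosterone 6β-hydroxylation by UPLC. Percent remaining = activity with preincubation (% of DMSO control) over activity without preincubation; n = 2.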

Cytochrome P450 3A4 = Cytochrome P450 3A4 (Homo sapiens, UniProt P08684); assay: Time dependent inhibition of CYP3A4 in human liver microsomes at 10 uM; type: ADME
Chain of Cytochrome P450 3A4 (P08684 whole entry): as above

[3] = Oral bioavailability in Sprague-Dawley rat plasma at 1 mg/kg administered through cassette dosing by LC/MS/MS analysis; type: ADME, organism-based
Method in brief: (§2)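 Male SD rats (eight weeks old), fed, cassette-dosed iv at 0.1 mg/kg or orally at 1 mg/kg as a suspension in 0.5% methylcellulose; n = 3. Plasma obtained by centrifugation of blood, deproteinized with acetonitrile, and measured by LC/MS/MS. AUC covers 0–8 h. Bioavailability, total clearance and Vss are derived from the iv and po data.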

[4] = molecular target: T1, Melanin-concentrating hormone receptor 1; assay: Antagonist activity at human MCHR1 expressed in CHO cells assessed as change in MCH(4 to 19)-stimulated Ca2+ concentration by Ca2+ mobilization assay; type: functional, cell-based
Method in brief: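 CHO dhfr− cells stably transfected with human MCHR1 (clone 4), seeded at 20000 cells/well and cultured about 24 h. Loaded with Fluo4 calcium dye for 30 min at 37 °C. Test compound in 10 mM HEPES pH 7.4 buffer with 0.1% BSA added, then MCH(4–19) at 2 nM final. Fluorescence read every 2 s; inhibition rate (%) taken relative to ligand-alone and DMSO-alone wells.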

[5] = Total clearance in Sprague-Dawley rat plasma at 0.1 mg/kg, iv administered through cassette dosing by LC/MS/MS analysis; type: ADME, organism-based; method in brief: as §2
[6] = Volume of distribution in steady state in Sprague-Dawley rat plasma at 0.1 mg/kg, iv administered through cassette dosing by LC/MS/MS analysis; type: ADME, organism-based; conditions: read-out: Vdss; method in brief: as §2
[7] = Cmax in Sprague-Dawley rat at 1 mg/kg, po administered through cassette dosing by LC/MS/MS analysis; type: ADME, organism-based; design: dose 1 mg/kg, route oral; conditions: in vivo; method in brief: as §2
[8] = Tmax in Sprague-Dawley rat plasma at 1 mg/kg, po administered through cassette dosing by LC/MS/MS analysis; type: ADME, organism-based; method in brief: as §2
[9] = AUC( 0 to 8 hrs) Sprague-Dawley rat plasma at 1 mg/kg, po administered through cassette dosing by LC/MS/MS analysis; type: ADME, organism-based; design: dose 1 mg/kg, time < 8 hr, route oral; method in brief: as §2
Rattus norvegicus [10] = assay: Anorectic effect in DIO-F344/Jcl rat assessed as inhibition of food intake at 3 mg/kg, po administered 2 hrs before onset of dark period for 2 days; type: functional
Method in brief: (§3)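 Male DIO-F344/Jcl rats, 45 weeks old, on high-fat diet from 5 weeks of age, singly housed on powdered high-fat diet and habituated to oral dosing with tap water. Grouped by day-0 food intake and body weight. Dosed orally once daily, suspended in 0.5% methylcellulose at 2 mL/kg, 2 h before dark onset, for 2 days; n = 6. Cumulative 2-day food intake is expressed relative to the vehicle group.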

Rattus norvegicus [11] = assay: Anorectic effect in DIO-F344/Jcl rat assessed as inhibition of food intake at 10 mg/kg, po administered 2 hrs before onset of dark period for 2 days; type: functional; design: scale not given: the % may be the effect or the level left; method in brief: as §3
[12] = Solubility of compound at pH 6.8; type: physicochemical; conditions: buffer

IC50 [1] [nM]	IC50 [2] [nM]	SMILES	further results
35	21	Cn1c(C2CC2)nc2ccc(-n3ccc(OCc4ccc(Cl)cc4)cc3=O)cc21	–
76	120	Cn1c(C2CC2)nc2ccc(-n3ccc(OCc4cccs4)cc3=O)cc21	–
90	140	Cn1c(CC2CC2)nc2ccc(-n3ccc(OCc4ccc(F)cc4)cc3=O)cc21	–
> 1000	–	Cc1c(C2CC2)nc2ncc(-n3ccc(OCc4ccc(Cl)cc4)cc3=O)cn12	–
14	9.3	Cn1c(C2CC2)nc2ccc(-n3ccc(OCc4csc(Cl)c4)cc3=O)cc21	activity at 30 µM (CYP3A4): 44%
–	–	Cc1c(C2CC2)nc2ccc(-n3ccc(OCc4ccc(Cl)cc4)cc3=O)cn12	inhibition (INH) (Cytochrome P450 3A4): Active
240	210	Cn1c(C2CCC2)nc2ccc(-n3ccc(OCc4ccc(F)cc4)cc3=O)cc21	–
16	13	Cn1c(C2CC2)nc2ccc(-n3ccc(OCc4ccc(C(F)(F)F)s4)cc3=O)cc21	bioavailability [3]: 57%; IC50 [4]: 18 nM; clearance [5]: 4.75 mL/min/kg; Vd [6]: 0.979 L/kg; Cmax [7]: 298 ng/mL; Tmax [8]: 2.7 h; AUC(0-t) at 8 h [9]: 2020 ng·h/mL; Activity (Rattus norvegicus [10]): Active; Activity (Rattus norvegicus [11]): 20.3%; solubility [12]: 0.25 µg/mL (≈ 0.561 µM); activity at 30 µM (CYP3A4): 97%
28	29	Cn1c(C2CC2)nc2ccc(-n3ccc(OCc4ccsc4)cc3=O)cc21	activity at 30 µM (CYP3A4): 74%
> 1000	900	Cn1c(C2CC2)nc2ccc(-n3ccc(OCc4ncc(Cl)cn4)cc3=O)cc21	–
85	110	CCCn1c(C2CC2)nc2ccc(-n3ccc(OCc4ccc(Cl)cc4)cc3=O)cc21	–
160	140	Cn1c(C2CC2)nc2ccc(-n3ccc(OCc4ccccc4Cl)cc3=O)cc21	–
73	47	Cn1c(C2CC2)nc2ccc(-n3ccc(OCc4ccc(Cl)cn4)cc3=O)cc21	–
600	460	Cn1c(C2CCCC2)nc2ccc(-n3ccc(OCc4ccc(F)cc4)cc3=O)cc21	–
